Fibroblast inh – blocks proliferation of human lung fibroblasts; LL 47 human lung fibroblast viability, ATP luminescence; active compounds read low; viability, % at 10 µM; 85,000 compounds, 1.1% hits; AID 719;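 active = viability at or below 50% in the single dose screen; inactive = viability above 50%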;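 also: compound exposure lasted 72 h before the ATP readout; 100% = median luminescence of untreated cell-only wells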
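Signal: luminescent ATP detection, CellTiter-Glo; assay system: LL 47 human lung fibroblasts; input: 1,150 cells/well; incubation: overnight cell rest, 72 h compound treatment at 37 °C; measure: % viability versus median cells-only luminescence; medium: IMEM growth medium with 15% fetal bovine serum; dosing: compound addition at 0.1% DMSO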
H69AR inhibit – growth inhibitors of human H69AR lung tumor cells; H69AR lung tumor viability, ATP luminescence, 72 h; active compounds read low; viability, % at 10 µM; AID 598; 85,000 compounds, 6% hits;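 active = viability at or below 40%; inactive = viability above 40%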;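 also: multidrug resistant small cell line overexpressing MRP-1 efflux transporter; 100% = mean luminescence of untreated control wells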
HUVEC inhibit – inhibitors of human endothelial cell proliferation. viability, % at 10 µM (by protocol). 86,000 compounds, 1.1% hits. HUVEC proliferation, CellTiter-Glo luminescence, 72 h; active compounds read low;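 active = viability at or below 30%; inactive = viability above 30%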;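 also: 100% = median luminescence of DMSO-only cell control wells on each plate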
bCat KO growth – beta-catenin-lacking colon tumor cell growth suppression | HCT116 beta-catenin knockout viability, CellTiter-Glo, 60 h; active compounds read low | viability, % at 10 µM | 140,000 compounds, 1.5% hits | AID 818;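 active = viability at or under a set limit, the compound median less 4 SD, cut at about 6% in these data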;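 also: 0% = Hyamine 1622 control at 20 µM and 100% = untreated cell control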
Calb biofilm kill – kills Candida albicans biofilms; C. albicans biofilm + clotrimazole, Alamar Blue; 85,000 compounds, 0.14% hits; inhibition, % at 6 µM;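 active = inhibition above 20%; inactive = inhibition below 20%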;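 also: preformed 24 hr biofilms exposed to compound for 48 hr; 0% = biofilm without compound and 100% = blank killed by clotrimazole plus chlorhexidine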
HCT116 PTEN-null – suppresses growth of cells with PTEN deletion; HCT116 PTEN-null viability, CellTiter-Glo, 60 h; active compounds read low; viability, % at 10 µM; 140,000 compounds, 1.2% hits; AID 827;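 active = viability at or below a set limit, 4 SD under the median of all tested compounds, cut at about 3.7% in these data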;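 also: PTEN knockout HCT116 line with beta catenin targeted HCT116 as companion control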
* = called active by the depositor; . = no result given. Shown is part of a subset that was picked to be rich in hits.

SMILES	Fibroblast inh	H69AR inhibit	HUVEC inhibit	bCat KO growth	Calb biofilm kill	HCT116 PTEN-null
Cc1ccc(OC/C(O)=C(\C#N)c2nc3ccccc3s2)cc1	.	.	.	85.2	.	88.1
O=c1[nH]c(NCc2ccco2)nnc1Cc1ccccc1Cl	77.3	30.3*	48.4	30.1	-0.1	36.9
COC(=O)c1cn(NC(=O)c2cc(OC)c(OC)c(OC)c2)c(=O)c2ccccc12	49.2*	18.5*	19.8*	38.9	0.3	21.9
CNC(=O)/C(C#N)=c1\s/c(=C/C(=O)OC)c(=O)n1-c1ccccc1	97.9	60.4	91.0	88.5	6.7	86.0
CCCC(=O)OCCNc1cc(Sc2nccn2C)c2nonc2c1[N+](=O)[O-]	.	.	.	1.9*	.	1.7*
Cc1cc(C)c(C(=O)Nc2ccc(Br)c(C(F)(F)F)c2)c(C)c1	.	.	.	56.8	.	32.0
CC[n+]1c(/C=C/Nc2ccccc2)sc2ccccc21	.	.	.	52.0	.	56.2
COc1cc(-c2nnc(-c3cc(OC)c(OC)c(OC)c3)o2)cc(OC)c1OC	98.6	77.6	79.5	82.2	2.4	94.2
CC(C)(C)CC(C)(C)c1ccc(O)c(CN2CCN(CCC#N)CC2)c1	93.7	5.8*	96.6	62.0	-1.1	66.8
O=C(O)CN1CCN(Cc2ccc(Cl)cc2)C1=O	.	.	.	91.3	.	98.3
c1cc2c(cc1C1CCCCC1)c1c3n2CCN=C3CCC1	66.5	0.2*	2.1*	2.1*	5.2	9.7
Cn1nc(-c2ccc(C(=O)Nc3cccc(Cl)c3)cc2)c2ccccc2c1=O	51.8	4.3*	41.0	96.9	2.6	95.1
CO/N=C/C(=N\Nc1ccc(OC)cc1)C(=O)c1ccc(OC)cc1	85.1	23.8*	90.6	83.8	1.0	88.8
CCCc1nc2ccccc2c(=O)n1NC(=O)c1c(O)c2cccc3c2n(c1=O)CCC3	75.4	18.4*	97.5	67.4	5.9	66.2
Cc1cc(C)cc(C(=O)N2CC(=O)Nc3ccccc32)c1	49.8*	35.4*	44.8	18.1	2.9	15.8
CC(=O)OC1c2ccccc2C(=O)N1Cc1ccccc1 (stereo not given)	105.9	99.5	89.4	102.1	-2.3	106.3
COC(=O)C1=C(C)N(c2ccc(S(N)(=O)=O)cc2)C(=O)C1	.	.	.	92.7	.	92.5
O=C(Cn1cncn1)c1ccc(F)cc1F	.	.	.	105.5	.	102.2
CC1=C(C(=O)N2CCN(c3cc(C)ccc3C)CC2)C2(CCC(C)CC2)OC1=O (stereo not given)	.	.	.	88.8	.	79.1
C=CCNc1nc(N)c(C(=O)Nc2cc(C)on2)s1	101.9	67.8	89.6	89.5	5.5	89.0
Cc1nn(C(=O)CNS(=O)(=O)c2ccccc2)c(C)c1Sc1ccc(Cl)cc1	.	.	.	76.8	.	76.7
Cc1ccc(-c2nnc(SCC(=O)N/N=C/c3ccc(C)s3)n2-c2ccc(C)cc2)cc1	.	.	.	79.7	.	69.2
CCOC(=O)c1ccc(N=c2sc(C(=O)OC)cc(=O)n2CCCN2CCOCC2)cc1	67.5	20.5*	58.3	6.0*	10.9	7.7
Cc1ccc(OCC(=O)N2CCN(C(=O)Cc3ccccc3)CC2)cc1	101.8	104.9	103.3	97.0	.	93.2
Cc1ccc(C)c(NS(=O)(=O)c2ccc3c(c2)Cc2cc(S(=O)(=O)Nc4cc(C)ccc4C)ccc2-3)c1	.	.	.	15.3	.	5.6
SMILES	Fibroblast inh	H69AR inhibit	HUVEC inhibit	bCat KO growth	Calb biofilm kill	HCT116 PTEN-null
CCOC(=O)C1=C(Cc2ccc(F)cc2)C(=O)c2ccccc2C1=O	87.2	0.8*	6.5*	68.8	0.5	65.0
COc1ccc(NC(=O)c2ccccn2)cc1OC	.	.	.	84.5	.	100.2
Cn1c(=O)c2c(nc(NCc3ccc4c(c3)OCO4)n2Cc2ccc(F)cc2)n(C)c1=O	83.5	23.0*	57.2	34.7	1.8	32.3
CCN(CC)CCCNC(=O)c1cc2c(-c3ccc(Cl)cc3)nn(C)c2s1	19.3*	1.8*	2.4*	0.8*	12.5	1.6*
COc1ccc(OC)c(S(=O)(=O)Nc2ccccc2C(F)(F)F)c1	95.8	104.5	81.6	101.3	4.5	100.8
CC1SC(c2ccc(Cl)cc2Cl)NC1=O (stereo not given)	94.0	92.4	103.0	90.5	-5.6	95.0
Cc1cc(C)n(-c2nc3c(c(=O)[nH]c(=O)n3C)n2CCc2ccccc2)n1	91.6	24.1*	76.6	27.0	6.4	21.7
COc1ccc(OC)c(C2CC(=O)c3c([nH]c(C(=O)OC(C)C)c3C)C2)c1 (stereo not given)	55.6	27.8*	31.2	14.3	5.0	14.8
COCCCNC(=O)CCCn1c(=O)[nH]c2ccccc2c1=O	.	92.9	95.5	92.5	7.0	87.4

From PubChem BioAssay
